Results from ChEMBL document CHEMBL3608292, “Synthesis and biological evaluation of novel myrtucommulones and structural analogues that target mPGES-1 and 5-lipoxygenase” (Eur J Med Chem, 2015).

Columns and labels:
Prostaglandin E synthase = molecular target: T1, Prostaglandin E synthase (Homo sapiens, UniProt O14684); assay: Inhibition of mPGES-1 in microsomal membranes isolated from interleukin-1beta-stimulated human A549 cells using PGH2 as substrate assessed as PGE2 formation preincubated for 15 mins followed by substrate addition measured after 1 min by RP-HPLC analysis; assay type: cell membranes
T1 sequence (O14684 whole entry): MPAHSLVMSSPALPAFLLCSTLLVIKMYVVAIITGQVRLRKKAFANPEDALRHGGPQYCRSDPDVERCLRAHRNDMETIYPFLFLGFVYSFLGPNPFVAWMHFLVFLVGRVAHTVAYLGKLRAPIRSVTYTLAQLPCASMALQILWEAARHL
Method in brief: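 A549 cells kept 16 h in DMEM with 2% FCS, then 1 ng/ml IL-1β for 72 h. Cells homogenized and sonicated, microsomes obtained by centrifugation at 10,000 × g then 174,000 × g. Microsomes in 0.1 M potassium phosphate pH 7.4 with 2.5 mM glutathione, preincubated 15 min with compound or 0.3% DMSO. 20 µM PGH₂ (final) for 1 min at 4 °C. Stopped with FeCl₂/citric acid containing 11β-PGE₂, solid-phase extraction, RP-HPLC with UV at 195 nm.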

[1] = molecular target: T2, Polyunsaturated fatty acid 5-lipoxygenase (Homo sapiens, UniProt P09917); assay: Inhibition of recombinant human 5-LO expressed in Escherichia coli BL21 using arachidonic acid as substrate assessed as formation of all-trans isomer of LTB4, 5-H(P)ETE preincubated for 5 to 10 mins followed by substrate addition measured after 10 mins by HPLC analysis
T2 sequence (P09917 whole entry): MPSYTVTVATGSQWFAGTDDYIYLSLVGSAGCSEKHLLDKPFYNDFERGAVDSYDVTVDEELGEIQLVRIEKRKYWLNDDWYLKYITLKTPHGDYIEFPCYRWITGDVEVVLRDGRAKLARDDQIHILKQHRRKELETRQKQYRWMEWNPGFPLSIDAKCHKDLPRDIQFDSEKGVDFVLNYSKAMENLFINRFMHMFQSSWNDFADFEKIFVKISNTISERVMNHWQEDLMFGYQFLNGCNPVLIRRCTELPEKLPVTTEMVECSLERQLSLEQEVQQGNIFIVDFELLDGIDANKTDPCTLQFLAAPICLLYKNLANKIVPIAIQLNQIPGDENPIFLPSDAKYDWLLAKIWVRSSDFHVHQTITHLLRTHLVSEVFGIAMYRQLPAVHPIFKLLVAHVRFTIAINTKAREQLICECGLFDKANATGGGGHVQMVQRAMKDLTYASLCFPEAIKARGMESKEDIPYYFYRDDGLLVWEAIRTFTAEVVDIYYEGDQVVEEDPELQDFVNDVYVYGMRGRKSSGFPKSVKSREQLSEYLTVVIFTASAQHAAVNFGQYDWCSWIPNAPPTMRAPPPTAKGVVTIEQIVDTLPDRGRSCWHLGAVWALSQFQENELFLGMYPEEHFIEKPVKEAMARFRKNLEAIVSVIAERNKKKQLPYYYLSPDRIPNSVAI

[2] = molecular target: T3, Polyunsaturated fatty acid 5-lipoxygenase (Homo sapiens) (UniProt P09917); assay: Inhibition of recombinant human 5-LO expressed in Escherichia coli BL21 using arachidonic acid as substrate assessed as remaining activity at 10 uM preincubated for 5 to 10 mins followed by substrate addition measured after 10 mins by HPLC analysis relative to control
T3 sequence (whole entry): T2 sequence (P09917 whole entry)
Method in brief: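 5-LO expressed in E. coli BL21 from pT3-5-LO plasmid at 37 °C, then partially purified. Enzyme with compound held 5–10 min at 4 °C, prewarmed 30 s at 37 °C. Reaction started with 2 mM CaCl₂ plus 20 µM AA, stopped after 10 min at 37 °C with ice-cold methanol. All-trans LTB₄ isomers and 5-H(P)ETE quantified by HPLC. BWA4C used as control.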

[3] = molecular target: T2, Polyunsaturated fatty acid 5-lipoxygenase; assay: Inhibition of 5-LO in ionophore A23187-stimulated human PMNL using arachidonic acid as substrate assessed as formation of LTB4, 5(S),12(S)-DiHETE, 5-H(p)ETE preincubated for 15 mins followed by substrate and ionophore addition measured after 10 mins by HPLC analysis
Jurkat = assay: Cytotoxicity against human Jurkat cells assessed as induction of cell death after 48 hrs by MTT assay; assay type: functional, cell-based
Method in brief: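 Jurkat T cells grown in RPMI 1640 with 10% heat-inactivated FCS, 10 mM HEPES, penicillin/streptomycin at 37 °C, 5% CO₂. Seeded at 2 × 10⁴ per well. Compounds or 0.3% DMSO vehicle added for 48 h. MTT then added until blue staining, cells lysed overnight in 10% SDS/20 mM HCl, absorbance read at 570 nm. Three to four independent experiments.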

[4] = molecular target: T3, Polyunsaturated fatty acid 5-lipoxygenase (Homo sapiens); assay: Inhibition of 5-LO in ionophore A23187-stimulated human PMNL using arachidonic acid as substrate assessed as remaining activity at 10 uM preincubated for 15 mins followed by substrate and ionophore addition measured after 10 mins by HPLC analysis relative to control
Method in brief: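 Human PMNL isolated by dextran sedimentation, density-gradient centrifugation and hypotonic erythrocyte lysis. 5 × 10⁶ cells/ml in PBS pH 7.4 with 1 mg/ml glucose and 1 mM CaCl₂. Compounds preincubated 15 min at 37 °C, then ionophore A23187 plus 20 µM AA for 10 min at 37 °C. Stopped with methanol/HCl, PGB₁ internal standard. 5-LO metabolites analysed by HPLC. BWA4C used as control.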

Row | IC50 (Prostaglandin E synthase) | IC50 [1] | Activity [2] | IC50 [3] | Activity [4] | SMILES | EC50 (Jurkat)
1 | 6400 nM | 2500 nM |  | 1600 nM |  | CCCCCC(=O)c1c(O)cc(O)c2c1OC1=C(C(=O)C(C)(C)C(=O)C1(C)C)C2C(C)C (configuration not stated) | 7400 nM
2 | 3500 nM | 8600 nM |  | > 10000 nM | 66.1% | CC(C)C(C1=C(O)CC(C)(C)CC1=O)c1c(O)c(C(=O)c2ccccc2)c(O)c(C(C2=C(O)CC(C)(C)CC2=O)C(C)C)c1O (configuration not stated) | 4400 nM
3 | 300 nM | 6600 nM |  | 1300 nM |  | CCCCCC(=O)c1c(O)c([C@@H](CC(C)C)C2=C(O)C(C)(C)C(=O)C(C)(C)C2=O)c(O)c([C@H](C2=C(O)C(C)(C)C(=O)C(C)(C)C2=O)C(C)C)c1O [MYRTUCOMMULONE H] | 21900 nM
4 | 220 nM | 2700 nM |  | 660 nM |  | CC(C)CC(=O)c1c(O)c(C(CC(C)C)C2=C(O)C(C)(C)C(=O)C(C)(C)C2=O)c(O)c(C(CC(C)C)C2=C(O)C(C)(C)C(=O)C(C)(C)C2=O)c1O (configuration not stated) | 19200 nM
5 | 390 nM | > 10000 nM | 72.8% | 1600 nM |  | CCCCCC(=O)c1c(O)cc(O)c(C(C2=C(O)C(C)(C)C(=O)C(C)(C)C2=O)C(C)C)c1O (configuration not stated) | > 30000 nM
6 |  | 3100 nM |  | 1300 nM |  | CC(C)CC(=O)c1c(O)c(C(C2=C(O)c3ccccc3C2=O)C(C)C)c(O)c(C(C2=C(O)c3ccccc3C2=O)C(C)C)c1O (configuration not stated) | > 30000 nM
7 | 570 nM | > 10000 nM | 68.7% | 2700 nM |  | CCCCCC(=O)c1c(O)c(C(C2=C(O)CC(C)(C)CC2=O)C(C)C)c(O)c(C(C2=C(O)CC(C)(C)CC2=O)C(C)C)c1O (configuration not stated) | 3700 nM
8 | 650 nM | 1200 nM |  | 2100 nM |  | CC(C)CC(=O)c1c(O)c(C(C2=C(O)c3ccccc3C2=O)c2ccccc2)c(O)c(C(C2=C(O)c3ccccc3C2=O)c2ccccc2)c1O (configuration not stated) | > 30000 nM
9 | 5000 nM | > 10000 nM | 82.9% | > 10000 nM | 69.7% | CC(C)C(C1=C(O)C(C)(C)C(=O)C(C)(C)C1=O)c1c(O)c(C(=O)c2ccccc2)c(O)c(C(C2=C(O)C(C)(C)C(=O)C(C)(C)C2=O)C(C)C)c1O (configuration not stated) | > 30000 nM
10 | 430 nM | 460 nM |  | 690 nM |  | CCCCCC(=O)c1c(O)c(C(C2=C(O)c3ccccc3C2=O)c2ccccc2)c(O)c(C(C2=C(O)c3ccccc3C2=O)c2ccccc2)c1O (configuration not stated) | > 30000 nM
11 | 600 nM | 7500 nM |  | 3100 nM |  | CCCCCC(=O)c1c(O)c([C@H](C2=C(O)C(C)(C)C(=O)C(C)(C)C2=O)C(C)C)c(O)c([C@H](C2=C(O)C(C)(C)C(=O)C(C)(C)C2=O)C(C)C)c1O [MYRTUCOMMULONE F] | 2300 nM
12 | 810 nM | 2900 nM |  | 7300 nM |  | CCCCCC(=O)c1c(O)c(C(CC(C)C)C2=C(O)CC(C)(C)CC2=O)c(O)c(C(CC(C)C)C2=C(O)CC(C)(C)CC2=O)c1O (configuration not stated) | 13100 nM

The next lines start with the molecule.

Row | SMILES | IC50 (Prostaglandin E synthase) | IC50 [1] | Activity [2] | IC50 [3] | Activity [4] | EC50 (Jurkat)
13 | CCCCCC(=O)c1c(O)c(C(C2=C(O)C(C)(C)C(=O)C(C)(C)C2=O)C(C)C)c(O)c2c1OC1=C(C(=O)C(C)(C)C(=O)C1(C)C)C2C(C)C (configuration not stated) | 610 nM | > 10000 nM | 66.7% | 1300 nM |  | 2500 nM
14 | CC(C)C(=O)c1c2c(c(O)c3c1OC1=C(C(=O)C(C)(C)C(=O)C1(C)C)C3C(C)C)C(C(C)C)C1=C(O2)C(C)(C)C(=O)C(C)(C)C1=O (configuration not stated) | > 10000 nM | > 10000 nM | 95% | > 10000 nM | 69.5% | 17100 nM
15 | CCCCCC(=O)c1c(O)c(C(C2=C(O)c3ccccc3C2=O)C(C)C)c(O)c(C(C2=C(O)c3ccccc3C2=O)C(C)C)c1O (configuration not stated) |  | 1700 nM |  | 1500 nM |  | > 30000 nM
16 | CC(C)CC(C1=C(O)C(C)(C)C(=O)C(C)(C)C1=O)c1c(O)c(C(=O)C(C)C)c(O)c(C(CC(C)C)C2=C(O)C(C)(C)C(=O)C(C)(C)C2=O)c1O (configuration not stated) | 290 nM | 4800 nM |  | 970 nM |  | 12200 nM
17 | CC(C)C(=O)c1c(O)c(C(C2=C(O)c3ccccc3C2=O)c2ccccc2)c(O)c(C(C2=C(O)c3ccccc3C2=O)c2ccccc2)c1O (configuration not stated) | 810 nM | 730 nM |  | 1400 nM |  | > 30000 nM
18 | CC(C)C(C1=C(O)c2ccccc2C1=O)c1c(O)c(C(=O)c2ccccc2)c(O)c(C(C2=C(O)c3ccccc3C2=O)C(C)C)c1O (configuration not stated) |  |  |  |  |  | > 30000 nM
19 | CC(C)C(=O)c1c(O)c(C(C2=C(O)CC(C)(C)CC2=O)C(C)C)c(O)c(C(C2=C(O)CC(C)(C)CC2=O)C(C)C)c1O (configuration not stated) | 2100 nM | 25000 nM |  | 13000 nM |  | 2000 nM
20 | CC(C)C(=O)c1c(O)cc(O)c2c1OC1=C(C(=O)C(C)(C)C(=O)C1(C)C)[C@@H]2C(C)C | 7900 nM | 6200 nM |  | 1600 nM |  | 8100 nM
21 | CC(C)C(=O)c1c(O)c([C@@H](C2=C(O)C(C)(C)C(=O)C(C)(C)C2=O)C(C)C)c(O)c2c1OC1=C(C(=O)C(C)(C)C(=O)C1(C)C)[C@@H]2C(C)C | 490 nM | > 10000 nM | 82.3% | 980 nM |  | 3400 nM
22 | CCCCCC(=O)c1c(O)c(C(CC(C)C)C2=C(O)C(C)(C)C(=O)C(C)(C)C2=O)c(O)c(C(CC(C)C)C2=C(O)C(C)(C)C(=O)C(C)(C)C2=O)c1O (configuration not stated) | 240 nM | 3500 nM |  | 460 nM |  | 23500 nM
23 | O=C1C(C(c2ccccc2)c2c(O)c(C(=O)c3ccccc3)c(O)c(C(C3=C(O)c4ccccc4C3=O)c3ccccc3)c2O)=C(O)c2ccccc21 (configuration not stated) | 480 nM | 3000 nM |  | 1800 nM |  | > 30000 nM
24 | CC(C)CC(=O)c1c(O)cc(O)c(C(CC(C)C)C2=C(O)C(C)(C)C(=O)C(C)(C)C2=O)c1O (configuration not stated) | 640 nM | 4600 nM |  | 1800 nM |  | > 30000 nM
25 | CC(C)C(=O)c1c(O)cc(O)c(C(C2=C(O)C(C)(C)C(=O)C(C)(C)C2=O)C(C)C)c1O (configuration not stated) | 820 nM | > 10000 nM | 82.5% | 8100 nM |  | > 30000 nM
26 | CC(C)C(=O)c1c(O)c(C(C2=C(O)c3ccccc3C2=O)C(C)C)c(O)c(C(C2=C(O)c3ccccc3C2=O)C(C)C)c1O (configuration not stated) |  | 20000 nM |  |  |  | > 30000 nM
27 | CC(=O)c1c(O)c(C(C2=C(O)CC(C)(C)CC2=O)C(C)C)c(O)c(C(C2=C(O)CC(C)(C)CC2=O)C(C)C)c1O (configuration not stated) | 1100 nM | > 10000 nM | 69.3% | 8100 nM |  | 7500 nM
28 | CC(C)C(C1=C(O)CC(C)(C)CC1=O)c1c(O)c(C(C2=C(O)CC(C)(C)CC2=O)C(C)C)c(O)c(C(C2=C(O)CC(C)(C)CC2=O)C(C)C)c1O (configuration not stated) | 680 nM | 2800 nM |  | > 10000 nM | 83.5% | 6200 nM
